The species named for assay [1] is Bos taurus. Put plainly: Enhancement of [3H]ADTN to dopamine receptors at concentration of 10 nM. A digest of the protocol: (§1)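 Bovine caudate homogenized in 50 mM Tris-HCl pH 7.7 and spun twice at 40000 g. Pellet taken up in 50 mM Tris pH 7.1 with 0.1% ascorbic acid, 120 mM NaCl, 5 mM KCl, 2 mM CaCl2 and 10 μM pargyline. 0.4-0.6 mg protein incubated with 8 nM [3H]ADTN ± peptide (1, 10 or 100 nM), triplicate, 37 °C. Bound ligand collected by GF/B filtration and counted by scintillation.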

The species named for assay [2] is Bos taurus. Put plainly: Enhancement of [3H]ADTN to dopamine receptors at concentration of 100 nM. A digest of the protocol:
as §1

The species entered for assay [3] is Bos taurus. In words: Enhancement of [3H]-ADTN to dopamine receptors at concentration of 1 nM. Put shortly: as §1

Where a SMILES comes first, the peptide text is derived from it.

Regarding `CC(C)C[C@H](NC(=O)[C@@H]1CCCN1)C(=O)NCC(N)=O` (H-Pro-Leu-Gly-NH2), the figures for the Enhancement in the assay filed under Bos taurus [1], in the assay listed under Bos taurus [2] and in the assay filed under Bos taurus [3] were 28%, 46.2% and 16%, respectively.
